ChEMBL document CHEMBL5705905, “Pharmacological targeting of kinases MST1 and MST2 augments tissue repair and regeneration” (Sci Transl Med, 2016)

Experiments:
[1] = Acute toxicity in wild-type mouse assessed as cell proliferation in liver at 3 mg/kg,ip administrated daily for 7 days by Ki67 staining; assay type: organism-based; conditions: in vivo, 168 h, time 7 day
Summary of the method: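 Wild-type mice received vehicle or 3 mg/kg i.p. daily for 7 days. Ki67 staining of sections from various tissues with quantification of positive cells, n = 6; means ± SD, Student's t test. Daily weights, physical activity and serum chemistry were also monitored.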

[2] = target: Tyrosine-protein kinase ITK/TSK (Homo sapiens) (UniProt Q08881); assay: Inhibition of ITK (unknown origin) assessed as remaining activity at 1 uM by Kinome scan method relative to control
Tyrosine-protein kinase ITK/TSK (Homo sapiens), sequence (Q08881 whole entry): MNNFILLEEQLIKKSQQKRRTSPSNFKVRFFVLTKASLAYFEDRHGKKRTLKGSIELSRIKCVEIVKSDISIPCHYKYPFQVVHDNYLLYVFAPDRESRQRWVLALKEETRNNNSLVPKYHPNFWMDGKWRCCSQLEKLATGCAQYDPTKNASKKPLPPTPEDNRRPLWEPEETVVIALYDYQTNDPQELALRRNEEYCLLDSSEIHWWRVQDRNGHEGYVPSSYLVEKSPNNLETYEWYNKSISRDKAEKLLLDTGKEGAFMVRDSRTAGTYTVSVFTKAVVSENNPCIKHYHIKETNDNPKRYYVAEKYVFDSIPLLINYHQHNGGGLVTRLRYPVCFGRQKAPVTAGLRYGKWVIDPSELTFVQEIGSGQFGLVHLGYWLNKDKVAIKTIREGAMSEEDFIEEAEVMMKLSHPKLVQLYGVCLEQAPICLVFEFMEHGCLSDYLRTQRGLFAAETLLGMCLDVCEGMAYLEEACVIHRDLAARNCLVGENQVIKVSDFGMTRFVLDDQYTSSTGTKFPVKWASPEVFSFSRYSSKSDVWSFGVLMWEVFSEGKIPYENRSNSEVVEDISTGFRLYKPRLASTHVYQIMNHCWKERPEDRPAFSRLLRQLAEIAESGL

CN1C(=O)c2sccc2N(C)c2nc(Nc3ccc(S(N)(=O)=O)cc3)ncc21
Activity [1]: Non-Toxic | Activity [2]: 97%
